# Results from ChEMBL document CHEMBL3046428, “Isolation, characterization and antifungal activity of major constituents of the Himalayan lichen Parmelia reticulata Tayl” (2011).
# Columns and labels:
# Type in all cases: functional
# Fusarium udum [1] = test: Antifungal activity against Fusarium udum assessed as growth inhibition at 125 ug/ml by poisoned food technique
# Procedure, shortened: (§1)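 Poisoned-food assay on PDA. Test material was diluted in acetone and mixed into molten medium at final 250, 125 or 62.5 μg/mL, with 1 mL acetone as control. Plates received a 5 mm mycelial disc from the front of a 2-week-old colony and were incubated at 28 °C until control growth was nearly complete. Colony diameter was measured, giving %I = (C−T)/C×100. Mean ± SD of four replicates.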
# Athelia rolfsii [2] = test: Antifungal activity against Athelia rolfsii assessed as growth inhibition at 62.5 ug/ml by poisoned food technique; conditions: Agroathelia rolfsii; procedure, shortened: as §1
# Fusarium udum [3] = test: Antifungal activity against Fusarium udum assessed as growth inhibition by poisoned food technique; conditions: read-out: ED50 (the source's name)
# Procedure, shortened: (§2)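 ED50 from poisoned-food growth inhibition on PDA at 250, 125 and 62.5 μg/mL in medium, with an acetone control. Plates were inoculated with a 5 mm mycelial disc, incubated at 28 °C, and colony diameter was measured in quadruplicate. Percent inhibition was corrected by Abbott's formula, using a correction factor from the 9 cm dish diameter, and ED50 (μg/mL) was derived by probit analysis.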
# [4] = system: Globisporangium debaryanum; test: Antifungal activity against Pythium debaryanum assessed as growth inhibition at 62.5 ug/ml by poisoned food technique; procedure, shortened: as §1
# Pythium aphanidermatum [5] = test: Antifungal activity against Pythium aphanidermatum assessed as growth inhibition at 250 ug/ml by poisoned food technique; procedure, shortened: as §1
# Rhizoctonia solani [6] = test: Antifungal activity against Rhizoctonia solani assessed as growth inhibition at 125 ug/ml by poisoned food technique; procedure, shortened: as §1
# [7] = system: Globisporangium debaryanum; test: Antifungal activity against Pythium debaryanum assessed as growth inhibition by poisoned food technique; conditions: read-out: ED50 (the source's name); procedure, shortened: as §2
# Macrophomina phaseolina [8] = test: Antifungal activity against Rhizoctonia bataticola assessed as growth inhibition by poisoned food technique; conditions: read-out: ED50 (the source's name); procedure, shortened: as §2
# Macrophomina phaseolina [9] = test: Antifungal activity against Rhizoctonia bataticola assessed as growth inhibition at 62.5 ug/ml by poisoned food technique; procedure, shortened: as §1
# Pythium aphanidermatum [10] = test: Antifungal activity against Pythium aphanidermatum assessed as growth inhibition at 62.5 ug/ml by poisoned food technique; procedure, shortened: as §1
# Rhizoctonia solani [11] = test: Antifungal activity against Rhizoctonia solani assessed as growth inhibition at 250 ug/ml by poisoned food technique; procedure, shortened: as §1
# Macrophomina phaseolina [12] = test: Antifungal activity against Rhizoctonia bataticola assessed as growth inhibition at 125 ug/ml by poisoned food technique; procedure, shortened: as §1
# Pythium aphanidermatum [13] = test: Antifungal activity against Pythium aphanidermatum assessed as growth inhibition by poisoned food technique; conditions: read-out: ED50 (the source's name); procedure, shortened: as §2
# Fusarium udum [14] = test: Antifungal activity against Fusarium udum assessed as growth inhibition at 250 ug/ml by poisoned food technique; procedure, shortened: as §1
# Rhizoctonia solani [15] = test: Antifungal activity against Rhizoctonia solani assessed as growth inhibition at 62.5 ug/ml by poisoned food technique; procedure, shortened: as §1
# Fusarium udum [16] = test: Antifungal activity against Fusarium udum assessed as growth inhibition at 62.5 ug/ml by poisoned food technique; procedure, shortened: as §1
# Athelia rolfsii [17] = test: Antifungal activity against Athelia rolfsii assessed as growth inhibition by poisoned food technique; conditions: Agroathelia rolfsii; read-out: ED50 (the source's name); procedure, shortened: as §2
# Rhizoctonia solani [18] = test: Antifungal activity against Rhizoctonia solani assessed as growth inhibition by poisoned food technique; conditions: read-out: ED50 (the source's name); procedure, shortened: as §2
# [19] = system: Globisporangium debaryanum; test: Antifungal activity against Pythium debaryanum assessed as growth inhibition at 125 ug/ml by poisoned food technique; procedure, shortened: as §1
# [20] = system: Globisporangium debaryanum; test: Antifungal activity against Pythium debaryanum assessed as growth inhibition at 250 ug/ml by poisoned food technique; procedure, shortened: as §1
# Pythium aphanidermatum [21] = test: Antifungal activity against Pythium aphanidermatum assessed as growth inhibition at 125 ug/ml by poisoned food technique; procedure, shortened: as §1
# Macrophomina phaseolina [22] = test: Antifungal activity against Rhizoctonia bataticola assessed as growth inhibition at 250 ug/ml by poisoned food technique; procedure, shortened: as §1
# Athelia rolfsii [23] = test: Antifungal activity against Athelia rolfsii assessed as growth inhibition at 125 ug/ml by poisoned food technique; conditions: Agroathelia rolfsii; procedure, shortened: as §1
# Athelia rolfsii [24] = test: Antifungal activity against Athelia rolfsii assessed as growth inhibition at 250 ug/ml by poisoned food technique; conditions: Agroathelia rolfsii; procedure, shortened: as §1
Compound,inhibition at 125 µg/mL (Fusarium udum [1]) [%],inhibition at 62.5 µg/mL (Athelia rolfsii [2]) [%],EC50 (Fusarium udum [3]) [µg/mL],inhibition at 62.5 µg/mL [4] [%],inhibition at 250 µg/mL (Pythium aphanidermatum [5]) [%],inhibition at 125 µg/mL (Rhizoctonia solani [6]) [%],EC50 [7] [µg/mL],EC50 (Macrophomina phaseolina [8]) [µg/mL],inhibition at 62.5 µg/mL (Macrophomina phaseolina [9]) [%],inhibition at 62.5 µg/mL (Pythium aphanidermatum [10]) [%],inhibition at 250 µg/mL (Rhizoctonia solani [11]) [%],inhibition at 125 µg/mL (Macrophomina phaseolina [12]) [%],EC50 (Pythium aphanidermatum [13]) [µg/mL],inhibition at 250 µg/mL (Fusarium udum [14]) [%],inhibition at 62.5 µg/mL (Rhizoctonia solani [15]) [%],inhibition at 62.5 µg/mL (Fusarium udum [16]) [%],EC50 (Athelia rolfsii [17]) [µg/mL],EC50 (Rhizoctonia solani [18]) [µg/mL],inhibition at 125 µg/mL [19] [%],inhibition at 250 µg/mL [20] [%],also measured
COc1cc(C)c(C(=O)O)c(O)c1C,46.5,28.4,106,33,79.3,70.6,73.8,74.5,39.4,28.4,82,56.4,71.1,58,50,23.7,116,50.6,61.4,83.8,inhibition at 125 µg/mL (Pythium aphanidermatum [21]): 67.7%; inhibition at 250 µg/mL (Macrophomina phaseolina [22]): 68%; inhibition at 125 µg/mL (Athelia rolfsii [23]): 44.3%; inhibition at 250 µg/mL (Athelia rolfsii [24]): 53%
CC(=O)C1=C(O)C=C2Oc3c(C)c(O)c(C(C)=O)c(O)c3C2(C)C1=O (racemic) [(+/-)-ISOUSNIC ACID],63.3,32.8,70.9,35.1,75.4,73.1,71,70.4,29.3,46.1,86.4,69.1,62.3,81,35.2,33.4,69.6,64.6,66.2,72.1,inhibition at 125 µg/mL (Pythium aphanidermatum [21]): 53.2%; inhibition at 250 µg/mL (Macrophomina phaseolina [22]): 87.2%; inhibition at 125 µg/mL (Athelia rolfsii [23]): 66.1%; inhibition at 250 µg/mL (Athelia rolfsii [24]): 84%
C=C1C(=O)OC(CCCCCCCCCCCCC)C1C(=O)O (racemic) [(+/-)-Protolichesterinic acid],78,39.3,55.7,78.3,80.3,77,16.1,77.6,28.3,44.3,83.3,50,57.1,90.3,67,44.3,61.4,23.1,90,100,inhibition at 125 µg/mL (Pythium aphanidermatum [21]): 72.3%; inhibition at 250 µg/mL (Macrophomina phaseolina [22]): 89.3%; inhibition at 125 µg/mL (Athelia rolfsii [23]): 72.2%; inhibition at 250 µg/mL (Athelia rolfsii [24]): 90%
COC(=O)c1c(C)cc(OC(=O)c2c(C)cc(O)c(C=O)c2O)c(C)c1O [ATRANORIN],81.3,67.3,50.3,56.3,60.3,62,44.8,58.8,44.3,22,81.3,67.7,105,90,40,50,39.7,64.6,78,89.7,inhibition at 125 µg/mL (Pythium aphanidermatum [21]): 43%; inhibition at 250 µg/mL (Macrophomina phaseolina [22]): 80%; inhibition at 125 µg/mL (Athelia rolfsii [23]): 89.7%; inhibition at 250 µg/mL (Athelia rolfsii [24]): 100%
COC(=O)c1c(C)cc(O)c(C)c1O [ATRARIC ACID],50,33,82.3,44,88.3,67,57,77.2,28.3,22.3,80.3,50.3,81.5,80.5,46,26.7,80.2,57.5,72.3,89.3,inhibition at 125 µg/mL (Pythium aphanidermatum [21]): 50%; inhibition at 250 µg/mL (Macrophomina phaseolina [22]): 90.3%; inhibition at 125 µg/mL (Athelia rolfsii [23]): 50%; inhibition at 250 µg/mL (Athelia rolfsii [24]): 74.3%
COc1cc(C)c(C(=O)Oc2cc(C)c(C(=O)O)c(O)c2C)c(O)c1C=O [BAEOMYCESIC ACID],47.1,32.2,110,18.3,44.4,61.4,144,150,17.1,11.4,81.6,28.4,149,57.9,33.4,33.5,86.7,71.3,38.2,77.1,inhibition at 125 µg/mL (Pythium aphanidermatum [21]): 29.3%; inhibition at 250 µg/mL (Macrophomina phaseolina [22]): 49.1%; inhibition at 125 µg/mL (Athelia rolfsii [23]): 44.4%; inhibition at 250 µg/mL (Athelia rolfsii [24]): 72.4%
CCOC(=O)c1c(C)cc(O)c(C=O)c1O [ETHYL HEMATOMMATE],13.5,28.4,250,15.1,50.4,33.5,128,117,27.4,13.1,55.5,42.8,133,27.4,15.3,6.4,99,125,26.3,56.5,inhibition at 125 µg/mL (Pythium aphanidermatum [21]): 32.6%; inhibition at 250 µg/mL (Macrophomina phaseolina [22]): 53.4%; inhibition at 125 µg/mL (Athelia rolfsii [23]): 47.5%; inhibition at 250 µg/mL (Athelia rolfsii [24]): 61%
COc1cc(C)c2c(=O)c3c(O)cc(OC)cc3oc2c1 [LICHEXANTHONE],24.5,16.7,151,9.03,42.7,29.4,149,134,11.4,13,41,30.3,174,53.3,19.6,20.3,273,202,28.4,42,inhibition at 125 µg/mL (Pythium aphanidermatum [21]): 23.4%; inhibition at 250 µg/mL (Macrophomina phaseolina [22]): 50%; inhibition at 125 µg/mL (Athelia rolfsii [23]): 23.2%; inhibition at 250 µg/mL (Athelia rolfsii [24]): 37.3%
COC(=O)c1c(C)cc(O)c(C=O)c1O [METHYL HAEMATOMMATE],50.5,44.2,71.2,34,69.3,72.6,88.2,52.9,53.1,24.4,81.7,61.4,90.6,67.3,50.6,46.5,60.3,50.5,47.3,71.3,inhibition at 125 µg/mL (Pythium aphanidermatum [21]): 46.4%; inhibition at 250 µg/mL (Macrophomina phaseolina [22]): 78.2%; inhibition at 125 µg/mL (Athelia rolfsii [23]): 66.6%; inhibition at 250 µg/mL (Athelia rolfsii [24]): 89.2%
"CCOC(=O)c1c(C)cc(O)cc1O [ORSELLINIC ACID, ETHYL ESTER]",32.5,28.3,98.2,28.3,83.3,68.1,72.5,114,16.4,18.5,90.4,28,86.9,79.4,44.4,17.3,82.7,58.3,61.2,91.4,inhibition at 125 µg/mL (Pythium aphanidermatum [21]): 50.4%; inhibition at 250 µg/mL (Macrophomina phaseolina [22]): 67.2%; inhibition at 125 µg/mL (Athelia rolfsii [23]): 50.5%; inhibition at 250 µg/mL (Athelia rolfsii [24]): 78%
